From ChEMBL document CHEMBL1140216, “Triazine compounds as antagonists at Bv8-prokineticin receptors” (J Med Chem, 2008)
Blank lines part the entries; values can stand above or below the molecule they belong to.

Columns and labels:
Prokineticin receptor 2 [1] = biological target: T1, Prokineticin receptor 2 (Homo sapiens, UniProt Q8NFJ6); experiment: Displacement of [I125]MIT from PKR2 expressed in CHO cell membrane; format: cell membranes
Prokineticin receptor 1 [2] = biological target: T2, Prokineticin receptor 1 (Homo sapiens, UniProt Q8TCW9); experiment: Displacement of [I125]MIT from PKR1 expressed in CHO cell membrane; format: cell membranes
Prokineticin receptor 2 [3] = biological target: T1, Prokineticin receptor 2; experiment: Antagonist activity at PKR2 expressed in CHO cell membrane assessed as reduction of Bv8-induced increase in intracellular calcium level at 10 uM; format: functional, cell-based; set-up: scale not given: the % may be the effect or the level left
Summary of the method: (§1)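 Intact CHO cells transfected with PKR1 or PKR2. Compound preincubated 4 min, then challenged with 1 nM Bv8, and fluorescence followed for 2 min. Intracellular Ca2+ was read as the 340/380 nm […] ratio, and the result was scored as the percentage of cells responding to Bv8.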

Prokineticin receptor 1 [4] = biological target: T2, Prokineticin receptor 1; experiment: Antagonist activity at PKR1 expressed in CHO cell membrane assessed as reduction of Bv8-induced increase in intracellular calcium level at 10 uM; format: functional, cell-based; set-up: scale not given: the % may be the effect or the level left; summary of the method: as §1
Prokineticin receptor 1 [5] = biological target: T2, Prokineticin receptor 1; experiment: Antagonist activity at PKR1 expressed in CHO cell membrane assessed as reduction of Bv8-induced increase in intracellular calcium level at 1 mM; format: functional, cell-based; set-up: scale not given: the % may be the effect or the level left; summary of the method: as §1
Prokineticin receptor 2 [6] = biological target: T1, Prokineticin receptor 2; experiment: Antagonist activity at PKR2 expressed in CHO cell membrane assessed as reduction of Bv8-induced increase in intracellular calcium level at 1 mM; format: functional, cell-based; set-up: scale not given: the % may be the effect or the level left; summary of the method: as §1
Prokineticin receptor 2 [7] = biological target: T1, Prokineticin receptor 2; experiment: Antagonist activity at PKR2 expressed in CHO cell membrane assessed as reduction of Bv8-induced increase in intracellular calcium level at 300 nM; format: functional, cell-based; set-up: scale not given: the % may be the effect or the level left; summary of the method: as §1
Prokineticin receptor 1 [8] = biological target: T2, Prokineticin receptor 1; experiment: Antagonist activity at PKR1 expressed in CHO cell membrane assessed as reduction of Bv8-induced increase in intracellular calcium level at 100 nM; format: functional, cell-based; set-up: scale not given: the % may be the effect or the level left; summary of the method: as §1
[9] = Selectivity for ratio of Ki for PKR2 to Ki for PKR1
Prokineticin receptor 1 [10] = biological target: T2, Prokineticin receptor 1; experiment: Antagonist activity at PKR1 expressed in CHO cell membrane assessed as reduction of Bv8-induced increase in intracellular calcium level at 300 nM; format: functional, cell-based; set-up: scale not given: the % may be the effect or the level left; summary of the method: as §1
Prokineticin receptor 2 [11] = biological target: T1, Prokineticin receptor 2; experiment: Antagonist activity at PKR2 expressed in CHO cell membrane assessed as reduction of Bv8-induced increase in intracellular calcium level at 100 nM; format: functional, cell-based; set-up: scale not given: the % may be the effect or the level left; summary of the method: as §1
Prokineticin receptor 1 [12] = biological target: T2, Prokineticin receptor 1; experiment: Antagonist activity at PKR1 expressed in CHO cell membrane assessed as reduction of Bv8-induced increase in intracellular calcium level at 100 uM; format: functional, cell-based; set-up: scale not given: the % may be the effect or the level left; summary of the method: as §1

T1 sequence (Q8NFJ6 whole entry): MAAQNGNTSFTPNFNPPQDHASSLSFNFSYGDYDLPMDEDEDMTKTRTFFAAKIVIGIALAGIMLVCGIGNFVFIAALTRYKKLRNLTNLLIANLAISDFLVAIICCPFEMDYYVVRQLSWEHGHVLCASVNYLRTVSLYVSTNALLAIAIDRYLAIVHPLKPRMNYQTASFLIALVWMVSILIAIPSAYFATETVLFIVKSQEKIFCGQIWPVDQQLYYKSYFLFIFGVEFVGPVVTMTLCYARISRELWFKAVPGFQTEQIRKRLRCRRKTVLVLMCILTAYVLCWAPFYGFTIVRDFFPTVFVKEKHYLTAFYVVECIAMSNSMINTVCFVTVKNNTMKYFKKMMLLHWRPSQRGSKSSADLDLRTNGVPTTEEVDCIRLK
T2 sequence (Q8TCW9 whole entry): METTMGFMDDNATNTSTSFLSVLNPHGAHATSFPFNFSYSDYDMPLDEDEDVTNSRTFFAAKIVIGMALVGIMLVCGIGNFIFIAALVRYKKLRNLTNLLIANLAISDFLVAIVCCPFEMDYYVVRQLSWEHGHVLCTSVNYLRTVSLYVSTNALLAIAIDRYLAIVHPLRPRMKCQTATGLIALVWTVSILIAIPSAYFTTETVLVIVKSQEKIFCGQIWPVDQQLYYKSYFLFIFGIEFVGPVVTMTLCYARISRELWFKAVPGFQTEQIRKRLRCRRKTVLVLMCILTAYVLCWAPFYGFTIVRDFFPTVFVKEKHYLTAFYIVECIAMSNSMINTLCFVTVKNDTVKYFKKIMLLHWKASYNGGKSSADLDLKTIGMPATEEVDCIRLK

Ki (Prokineticin receptor 2 [1]): 71.2 µM | Ki (Prokineticin receptor 1 [2]): 4720 nM
Structure (SMILES): CCc1ccc(Cn2c(=O)nc(NCCN=C3NCCN3)n(Cc3ccc(OC)cc3)c2=O)cc1

Activity (Prokineticin receptor 2 [3]): 89% | Activity (Prokineticin receptor 1 [4]): 90% | Activity (Prokineticin receptor 1 [5]): 0.3% | Activity (Prokineticin receptor 2 [6]): 2% | Ki (Prokineticin receptor 2 [1]): 23.4 µM | Ki (Prokineticin receptor 1 [2]): 440 nM
Structure (SMILES): CCc1ccc(Cn2c(=O)nc(NCCN)n(Cc3ccc(OC)cc3)c2=O)cc1

Activity (Prokineticin receptor 2 [7]): 6% | Activity (Prokineticin receptor 1 [8]): 52% | Ratio Ki [9]: 70 | Activity (Prokineticin receptor 1 [10]): 4% | Ki (Prokineticin receptor 2 [1]): 1.61 µM | Ki (Prokineticin receptor 1 [2]): 22 nM | Activity (Prokineticin receptor 2 [11]): 48%
Structure (SMILES): CCc1ccc(Cn2c(=O)nc(NCCNC(=N)N)n(Cc3ccc(OC)cc3)c2=O)cc1

Activity (Prokineticin receptor 1 [12]): 91%
Structure (SMILES): CCc1ccc(Cn2c(=O)nc(NCCNC3=NCCN3)n(Cc3ccc(OC)cc3)c2=O)cc1
